How the values were obtained:
[1] = molecular target: T1, Sphingosine 1-phosphate receptor 2 (Homo sapiens, UniProt O95136); test: Agonist activity at human S1P2 receptor expressed in CHO cells assessed as calcium flux measured for 3 mins by fluorescence assay; assay type: functional, cell-based; conditions: read-out: IC50 (the source's name)
Method in brief: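 CHO cells stably overexpressing human S1P2, seeded overnight at 37 °C/5% CO2, washed and starved 1 h in F-12 with 0.1% fatty-acid-free BSA, loaded with Fluo 8 dye with 5 mM probenecid. Compound added, fluorescence read 3 min; max/baseline ratio normalized to vehicle and S1P EC100. 10-point 1/3 dilutions from 23.3 μM final; EC50 derived; geometric mean of ≥2 runs.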

[2] = molecular target: T1, Sphingosine 1-phosphate receptor 2; test: Antagonist activity at human S1P2 receptor expressed in CHO cells assessed as EC80 S1P-induced calcium flux measured for 3 mins by fluorescence assay; assay type: functional, cell-based
Method in brief: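 Same dye-loaded, starved human S1P2-CHO cells; after agonist readout, 15 min at 37 °C, then stimulated with S1P at EC80, fluorescence read 3 min. Max/baseline ratio normalized to vehicle and S1P EC80. 10-point 1/3 dilutions from 20 μM final; IC50 derived; geometric mean of ≥2 runs.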

[3] = molecular target: T1, Sphingosine 1-phosphate receptor 2; test: Antagonist activity at recombinant human S1P2 receptor expressed in CHO cells assessed as EC80 S1P-induced activation incubated for 4 hrs in presence of [35S]GTPgammaS by Topcount reader; assay type: functional, cell-based
Method in brief: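 Membranes from stable lines overexpressing recombinant human S1P2, preincubated with PVT-WGA SPA beads, mixed with compound serial dilutions, [35S]GTPγS and S1P at EC80. Incubated 4 h at room temperature, centrifuged, scintillation counted. Antagonist mode; IC50 as geometric mean of ≥2 runs.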

[4] = molecular target: T1, Sphingosine 1-phosphate receptor 2; test: Antagonist activity at recombinant human S1P2 receptor in HFL1 cells assessed as inhibition of EC80 S1P-induced IL8 release incubated for 16 to 24 hrs in absence of HSA by ELISA; assay type: functional, cell-based
Method in brief: (§1)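 HFL-1 lung fibroblasts seeded in 96- or 384-well plates, then medium replaced by starvation medium with 1% heat-inactivated FBS, ±1.95% HSA (2% HSA condition), 16–24 h. 10-point 1/3 dilutions, 30 μM top final, 1 h, then S1P at EC80 (without HSA: 1 μM 96-well or 0.5 μM 384-well; with HSA: 5 or 2 μM).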

[5] = Intrinsic clearance unbound in mouse liver microsomes at 1 uM […] by LC-MS/MS analysis; assay type: ADME, Microsome
[6] = Intrinsic clearance unbound in human liver microsomes at 1 uM […] by LC-MS/MS analysis; assay type: ADME, Microsome
[7] = molecular target: T1, Sphingosine 1-phosphate receptor 2; test: Antagonist activity at recombinant human S1P2 receptor in HFL1 cells assessed as inhibition of EC80 S1P-induced IL8 release incubated for 16 to 24 hrs in presence of 2% HSA by ELISA; assay type: functional, cell-based; method in brief: as §1

T1 sequence (O95136 whole entry): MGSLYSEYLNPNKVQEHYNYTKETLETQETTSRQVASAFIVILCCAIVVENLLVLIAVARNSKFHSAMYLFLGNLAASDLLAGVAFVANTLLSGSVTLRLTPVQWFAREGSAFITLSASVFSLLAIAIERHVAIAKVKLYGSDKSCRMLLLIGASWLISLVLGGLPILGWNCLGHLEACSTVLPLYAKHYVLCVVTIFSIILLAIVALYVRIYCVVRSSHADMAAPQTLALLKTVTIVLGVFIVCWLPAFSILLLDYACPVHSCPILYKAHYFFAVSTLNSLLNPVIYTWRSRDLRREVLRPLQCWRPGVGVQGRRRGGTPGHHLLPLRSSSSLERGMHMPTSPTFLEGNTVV

Structure (SMILES) | EC50 [1] [µM] | IC50 [2] [µM] | IC50 [3] [µM] | IC50 [4] [nM] | CL free [5] [mL/min/kg] | CL free [6] [mL/min/kg] | IC50 ([3]; cho) | IC50 [7] [µM]
Cc1cc(NNC(=O)Nc2cc(Cl)nc(Cl)c2)nc(C(=O)N(C)C)c1 | > 23 | > 19 |  |  |  |  |  | 
CCOc1cc(NC(=O)NCc2cc(C)c(N3CC(C)OC(C)C3)cn2)cc(Cl)n1 (configuration not stated) |  | 0.016 | 105 | 105 | 500 | 125 |  | 
Cc1cc(NNC(=O)Nc2cc(Cl)nc(Cl)c2)ncc1N(C)C | > 23 | 3.6 | 5.3 |  |  |  |  | 
Cc1cc(CO)nc(NNC(=O)Nc2cc(Cl)nc(Cl)c2)c1 | > 23 | > 6.6 | 31 |  |  |  |  | 
Cc1cc(NNC(=O)Nc2cc(Cl)nc(Cl)c2)nc(C(=O)NC2CC2)c1 | > 23 | 4.5 |  |  |  |  |  | 
Cc1cc(C#N)nc(NNC(=O)Nc2cc(Cl)nc(Cl)c2)c1 | > 23 | > 6.6 |  |  |  |  |  | 
Cc1cc(NNC(=O)Nc2cc(Cl)nc(Cl)c2)ncc1C#N | > 23 | 6 | 7 |  |  |  |  | 
Cc1cc(NNC(=O)Nc2cc(Cl)nc(Cl)c2)nc(C(=O)N(C)C2CC2)c1 | > 23 | > 20 |  |  |  |  |  | 
Cc1cc(NNC(=O)Nc2cc(Cl)nc(Cl)c2)nc(-c2ccc(F)cc2)c1 | > 23 | 1.3 | 6.2 |  |  |  |  | 
Cc1cc(NNC(=O)Nc2cc(Cl)nc(Cl)c2)nc(-c2cnn(C)c2)c1 | > 23 | > 2.1 | 3.1 |  |  |  |  | 

Second part, the compound after the results:

EC50 [1] [µM] | IC50 [2] [µM] | IC50 [3] [µM] | IC50 [4] [nM] | CL free [5] [mL/min/kg] | CL free [6] [mL/min/kg] | IC50 ([3]; cho) | IC50 [7] [µM] | Structure (SMILES)
 | > 19 | > 100 | > 100 | 85 |  |  |  | Cc1cc(CNC(=O)c2cc(Cl)nc(Cl)c2)ncc1-c1cn(C)nc1C
 | 0.012 | 55 | 55 | 867 | 267 |  |  | CCOc1cc(NC(=O)NCc2cc(C)c(Nc3cn(C)nc3C)cn2)cc(C(F)(F)F)n1
 | 2140 | > 10000 | > 10000 | < 90 | 23.3 |  |  | Cc1cc(CNC(=O)Nc2cc(OCCN(C)C)nc(C(F)(F)F)c2)nnc1-c1cn(C)nc1C(F)(F)F
 | > 19 |  |  | 3770 |  | Not Active |  | Cc1cc(CNC(=O)Cc2ccc(Cl)c(Cl)c2)ncc1-c1cn(C)nc1C
 | 0.033 | 2.25 | 2.25 | 1370 |  |  |  | CCOc1nc(Cl)cc2nc(NCc3cc(C)c(-c4cn(C)nc4C)cn3)[nH]c12
 | 0.16 | 0.3 | 0.3 | 2650 |  |  |  | Cc1cc(CNC(=O)Nc2cc(Cl)cc(Cl)c2)ncc1-c1cn(C)nc1C
 | 0.3 | 0.77 | 0.77 | 200 |  |  |  | Cc1cc(CNC(=O)Nc2cc(Cl)nc(Cl)c2)ncc1-c1cn(C)nc1C
4.7 | 0.04 | 0.32 | 0.032 | 700 |  |  |  | CCOc1cc(NC(=O)NCc2cc(C)c(-c3cn(C)nc3C)cn2)cc(Cl)n1
 | > 20 | > 20000 | > 20000 | 2270 |  |  | > 30 | CCOc1nc(C)cc(NC(=O)NCc2cc(C)c(-c3cn(C)nc3C(F)(F)F)nn2)c1C#N
> 23 | 4 | 9.3 |  |  |  |  |  | Cc1cc(NNC(=O)Nc2cc(Cl)nc(Cl)c2)ncc1-c1ccn(C)n1
 | 0.009 | 0.43 | 0.43 | 2580 |  |  |  | Cc1cc(CNc2nc3cc(Cl)c(Cl)cc3[nH]2)ncc1-c1cn(C)nc1C
 | 0.89 | 1.3 | 1.3 | 633 |  |  |  | Cc1cc(CNC(=O)c2cc3c(Cl)nc(Cl)cc3[nH]2)ncc1-c1cn(C)nc1C
 | 0.11 | 0.61 | 0.61 | > 783 |  |  |  | Cc1cc(CNC(=O)c2cc3c(Cl)cc(Cl)cc3[nH]2)ncc1-c1cn(C)nc1C
